Measured values published in ChEMBL document CHEMBL1147187, “Design and synthesis of new potent dipeptidyl peptidase IV inhibitors with enhanced ex vivo duration” (Bioorg Med Chem, 2007).
Activity calls are given as the source filed them. The rule behind the calls is not given here.

How the values were obtained:
[1] = biological target: Dipeptidyl peptidase 4 (Rattus norvegicus) (UniProt P14740); assay: Ex vivo inhibition of DPP4 in Sprague-Dawley rat plasma at 1 mg/kg, po after 6 hrs; assay type: organism-based; parameters: dose 1 mg/kg
How it was run: (§1)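 Male SD rats, 6–7 weeks old, fasted at least 8 h, given a single oral dose of 1 mg/kg in 0.5% methyl cellulose. Jugular vein blood taken before dosing and serially to 10 h (12 h in the species comparison). Plasma mixed with substrate (50 µL of 60 µM Gly-Pro-AMC). Initial fluorescence rate over 15 min at 37 °C; % inhibition is relative to basal activity.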

[2] = biological target: Dipeptidyl peptidase 4 (Rattus norvegicus) (UniProt P14740); assay: Ex vivo inhibition of DPP4 in Sprague-Dawley rats plasma at 1 mg/kg, po after 10 hrs; assay type: organism-based; parameters: dose 1 mg/kg; how it was run: as §1
Canis familiaris = assay: Ex vivo inhibition of DPP4 in Beagle dog at 1 mg/kg, po after 12 hrs; assay type: functional; details: Canis lupus familiaris
How it was run: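 Male beagle dogs (11–15 kg) and male cynomolgus monkeys (3.5–6 kg), fasted 8 h, given a single oral dose of 1 mg/kg in 0.5% methyl cellulose. Femoral vein blood taken before dosing and at 12 h. Plasma DPP-IV activity measured as the initial rate of Gly-Pro-AMC cleavage (fluorescence, ex 355/em 460 nm, 37 °C); % inhibition is relative to basal activity.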

[3] = biological target: Dipeptidyl peptidase 4 (Rattus norvegicus) (UniProt P14740); assay: Ex vivo inhibition of DPP4 in Sprague-Dawley rats plasma at 1 mg/kg, po after 12 hrs; assay type: organism-based; parameters: dose 1 mg/kg; how it was run: as §1
Cynomolgus monkey = assay: animal or person; details: Macaca fascicularis, po, 12 h, read-out: Inhibition
[4] = Stability in Tris buffer at pH 7.4 after 24 hrs; assay type: physicochemical; details: read-out: Stability
How it was run: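 Remaining percentage measured after incubation in 100 mM Tris buffer, pH 7.4, at room temperature for 24 h.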

Rattus norvegicus [5] = assay: Suppression of glucose level in Sprague-Dawley rats at 1 mg/kg, po administered 30 mins prior to glucose by glucose tolerance test after 12 hrs; assay type: functional, organism-based; parameters: dose 1 mg/kg
How it was run: (§2)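 Male SD rats (364–473 g), fasted at least 20 h, given vehicle (0.5% methyl cellulose) or 1 mg/kg orally at −0.5 h. Oral glucose 1 g/kg given at 0, 6 and 12 h. Tail-vein blood collected into heparinized tubes from −0.08 h to 14 h. Plasma glucose measured by glucose oxidase–peroxidase dye method.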

Rattus norvegicus [6] = assay: Suppression of glucose level in Sprague-Dawley rats at 1 mg/kg, po administered 30 mins prior to glucose by glucose tolerance test after 6 hrs; assay type: functional, organism-based; parameters: dose 1 mg/kg; how it was run: as §2
Rattus norvegicus [7] = assay: Suppression of glucose level in Sprague-Dawley rats at 1 mg/kg, po administered 30 mins prior to glucose by glucose tolerance test; assay type: functional, organism-based; parameters: dose 1 mg/kg; how it was run: as §2

Sequence of Dipeptidyl peptidase 4 (Rattus norvegicus) (P14740 whole entry, looked up): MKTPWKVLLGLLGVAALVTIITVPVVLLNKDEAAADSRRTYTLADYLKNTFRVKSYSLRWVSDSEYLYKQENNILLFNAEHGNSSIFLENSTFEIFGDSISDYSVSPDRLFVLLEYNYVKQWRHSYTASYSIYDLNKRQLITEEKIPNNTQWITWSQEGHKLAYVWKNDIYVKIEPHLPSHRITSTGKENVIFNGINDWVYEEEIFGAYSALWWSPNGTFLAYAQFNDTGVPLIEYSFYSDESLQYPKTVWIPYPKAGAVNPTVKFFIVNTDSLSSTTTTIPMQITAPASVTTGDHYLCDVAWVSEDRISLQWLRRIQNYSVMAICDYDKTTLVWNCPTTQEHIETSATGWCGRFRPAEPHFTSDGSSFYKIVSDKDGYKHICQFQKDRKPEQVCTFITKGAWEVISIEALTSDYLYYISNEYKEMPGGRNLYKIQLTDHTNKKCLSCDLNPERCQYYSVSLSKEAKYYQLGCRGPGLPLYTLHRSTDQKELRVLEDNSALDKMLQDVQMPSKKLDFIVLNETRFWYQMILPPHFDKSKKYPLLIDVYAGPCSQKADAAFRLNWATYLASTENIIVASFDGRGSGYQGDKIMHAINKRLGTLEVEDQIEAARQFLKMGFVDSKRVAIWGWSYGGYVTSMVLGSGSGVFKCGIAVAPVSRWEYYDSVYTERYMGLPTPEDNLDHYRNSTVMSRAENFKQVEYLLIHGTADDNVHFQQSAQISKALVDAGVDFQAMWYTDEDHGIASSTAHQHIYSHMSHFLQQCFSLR

Compound | inhibition [1] [%] | inhibition [2] [%] | also measured
CN(C)C(=O)CC[C@@H]1CN[C@H](C(=O)N2CCC[C@H]2C#N)C1 | 58 |  | 
CCC[C@@H]1CN[C@H](C(=O)N2CCC[C@H]2C#N)C1 | 50 |  | 
CCNC(=O)[C@@H]1CN[C@H](C(=O)N2CCC[C@H]2C#N)C1 | 60 | 19 | 
CN(C)C(=O)C[C@@H]1CN[C@H](C(=O)N2CCC[C@H]2C#N)C1 | 66 |  | 
N#C[C@@H]1CCCN1C(=O)[C@@H]1C[C@H](CC(=O)O)CN1 | 58 |  | 
CNC(=O)[C@@H]1CN[C@H](C(=O)N2CCC[C@H]2C#N)C1 | 75 | 28 | 
CN(C)C(=O)[C@@H]1CN[C@H](C(=O)N2CCC[C@H]2C#N)C1 | 76 | 52 | remaining at 24 h [4]: 52%; inhibition in vivo at 1 mg/kg (Canis familiaris): 45%; inhibition [3]: 24%; inhibition in vivo at 1 mg/kg (Cynomolgus monkey): 44%
C=CC[C@@H]1CN[C@H](C(=O)N2CCC[C@H]2C#N)C1 | 38 |  | 
CCN(C)C(=O)[C@@H]1CN[C@H](C(=O)N2CCC[C@H]2C#N)C1 | 71 | 34 | 
CCN(CC)C(=O)[C@@H]1CN[C@H](C(=O)N2CCC[C@H]2C#N)C1 | 43 |  | 
N#C[C@@H]1CCCN1C(=O)[C@@H]1C[C@H](C(N)=O)CN1 | 47 | 20 | 
CCCNC(=O)[C@@H]1CN[C@H](C(=O)N2CCC[C@H]2C#N)C1 | 59 | 21 | 
N#C[C@@H]1CCCN1C(=O)[C@@H]1C[C@H](CO)CN1 | 64 |  | 
N#C[C@@H]1CCCN1C(=O)[C@@H]1C[C@H](C(=O)N2CCOCC2)CN1 | 73 | 44 | 
N#C[C@@H]1CCCN1C(=O)[C@@H]1C[C@H](CCO)CN1 | 64 |  | 
N#C[C@@H]1CCCN1C(=O)[C@@H]1CCCN1 | 20 |  | 
N#C[C@@H]1CCCN1C(=O)[C@@H]1C[C@H](C(=O)N2CCSCC2)CN1 | 72 | 19 | 

Second part, led by results:

inhibition [1] [%] | inhibition [2] [%] | Compound | also measured
68 |  | N#C[C@@H]1CCCN1C(=O)[C@@H]1C[C@H](C(=O)N2CCCCCC2)CN1 | 
85 | 40 | N#C[C@@H]1CCCN1C(=O)[C@@H]1C[C@H](C(=O)N2CCCC2)CN1 | 
77 | 46 | N#C[C@@H]1CCCN1C(=O)[C@@H]1C[C@H](C(=O)N2CCC2)CN1 | 
94 | 88 | C[C@@H]1N[C@H](C(=O)N2CCC[C@H]2C#N)C[C@@H]1C(=O)N1CCC1 | 
94 | 88 | C[C@@H]1N[C@H](C(=O)N2CCC[C@H]2C#N)C[C@@H]1C(=O)N1CCCC1 | inhibition in vivo at 1 mg/kg (Canis familiaris): 95%; inhibition [3]: 82%; inhibition in vivo at 1 mg/kg (Cynomolgus monkey): 95%
91 | 81 | C[C@@H]1N[C@H](C(=O)N2CCC[C@H]2C#N)C[C@@H]1C(=O)N1CCCCC1 | 
92 | 79 | CCN(C)C(=O)[C@H]1C[C@@H](C(=O)N2CCC[C@H]2C#N)N[C@H]1C | inhibition in vivo at 1 mg/kg (Canis familiaris): 89%; inhibition [3]: 74%; inhibition in vivo at 1 mg/kg (Cynomolgus monkey): 95%
84 | 50 | N#C[C@@H]1CCCN1C(=O)[C@@H]1C[C@H](C(=O)N2CCCCC2)CN1 | 
63 |  | N#C[C@@H]1CCCN1C(=O)[C@@H]1C[C@H](C(=O)N2CCCCCCC2)CN1 | 
94 | 85 | C[C@@H]1N[C@H](C(=O)N2CCC[C@H]2C#N)C[C@@H]1C(=O)N1CCOCC1 | inhibition in vivo at 1 mg/kg (Canis familiaris): 98%; inhibition in vivo at 1 mg/kg (Cynomolgus monkey): 90%
92 | 85 | C[C@@H]1N[C@H](C(=O)N2CCC[C@H]2C#N)C[C@@H]1C(=O)N1CCSCC1 | 
95 | 84 | C[C@@H]1N[C@H](C(=O)N2CCC[C@H]2C#N)C[C@@H]1C(=O)N(C)C | Activity (Rattus norvegicus [5]): Active; remaining at 24 h [4]: 92%; inhibition in vivo at 1 mg/kg (Canis familiaris): 98%; Activity (Rattus norvegicus [6]): Active; Activity (Rattus norvegicus [7]): Active; inhibition [3]: 81%; inhibition in vivo at 1 mg/kg (Cynomolgus monkey): 93%
86 | 77 | C[C@@H]1N[C@H](C(=O)N2CCC[C@H]2C#N)C[C@@H]1C(=O)N1Cc2ccccc2C1 | inhibition in vivo at 1 mg/kg (Canis familiaris): 16%; inhibition [3]: 71%
